Values joined by “and” are separate entries in the source; they are usually repeats but may differ in a detail not shown here. Equal entries are not always repeated. Peptide text beside a SMILES is read from it. * marks the point of attachment. Cbz = O=C(OCc1ccccc1)*; Boc = CC(C)(C)OC(=O)*; NHBn = c1ccc(CN*)cc1; Bn = c1ccc(C*)cc1
Key:
[1] = target: T1, Gonadotropin-releasing hormone receptor (Rattus norvegicus) (UniProt P30969); experiment: In vitro antagonist activity at GNRHR in CD rat anterior pituitary gland assessed as inhibition of LH-RH-stimulated LH release at compound to LH-RH molar ratio of 20 after 4 hrs by radioimmunoassay; conditions: concentration not given here
T1 sequence (whole entry): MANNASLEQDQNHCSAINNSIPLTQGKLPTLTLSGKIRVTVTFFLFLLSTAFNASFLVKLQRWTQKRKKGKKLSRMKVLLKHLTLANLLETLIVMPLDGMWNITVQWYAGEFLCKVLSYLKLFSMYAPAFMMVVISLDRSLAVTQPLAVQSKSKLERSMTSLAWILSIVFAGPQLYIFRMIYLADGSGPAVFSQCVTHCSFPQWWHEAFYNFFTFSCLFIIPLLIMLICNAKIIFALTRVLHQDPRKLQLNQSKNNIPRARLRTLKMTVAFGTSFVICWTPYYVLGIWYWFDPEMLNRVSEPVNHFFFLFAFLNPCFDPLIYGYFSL
How it was run: (§1)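 Anterior pituitaries from diestrus CD rats (200-250 g) were dissociated enzymatically (collagenase, hyaluronidase, then Viokase). Cells were cultured 4 days at 1.67 × 10^5 cells/mL in DME with 10% horse serum and 2.5% fetal calf serum, then washed serum-free. Duplicate cultures received LH-RH (2-5 × 10^-10 M) with a single analogue concentration in serum-free DME for 4 h at 37 °C. LH in the medium was measured by RIA and reported as % inhibition of LH-RH-stimulated release.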

Rattus norvegicus [2] = experiment: Antiovulatory activity in CD rat assessed as blockade of ovulation at 1 mg, sc administered as six doses at 1200, 1230, 1300, 1350, 1400 and 1450 hrs during proestrus stage measured during estrus stage by dissecting microscopic analysis; assay type: functional
How it was run: (§2)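 Cycling Charles River CD rats were given six subcutaneous injections of analogue in 0.1 mL propylene glycol on the afternoon of proestrus, and controls received vehicle alone. Rats were killed the next morning (estrus). Ovulating animals were scored and ova in the oviducts were counted under a dissecting microscope.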

Rattus norvegicus [3] = experiment: Antiovulatory activity in sc dosed CD rat assessed as blockade of ovulation administered as six doses at 1200, 1230, 1300, 1350, 1400 and 1450 hrs during proestrus stage measured during estrus stage by dissecting microscopic analysis; assay type: functional; how it was run: as §2
[4] = target: T1, Gonadotropin-releasing hormone receptor (Rattus norvegicus); experiment: In vitro antagonist activity at GNRHR in CD rat anterior pituitary gland assessed as inhibition of LH-RH-stimulated LH release at compound to LH-RH molar ratio of 10000 after 4 hrs by radioimmunoassay; conditions: concentration not given here; how it was run: as §1
[5] = target: T1, Gonadotropin-releasing hormone receptor (Rattus norvegicus); experiment: In vitro antagonist activity at GNRHR in CD rat anterior pituitary gland assessed as inhibition of LH-RH-stimulated LH release at compound to LH-RH molar ratio of 10 after 4 hrs by radioimmunoassay; conditions: concentration not given here; how it was run: as §1
[6] = target: T1, Gonadotropin-releasing hormone receptor (Rattus norvegicus); experiment: In vitro antagonist activity at GNRHR in CD rat anterior pituitary gland assessed as ratio of molar concentration of compound to LH-RH for inhibition of LH-RH-stimulated LH release after 4 hrs by radioimmunoassay
How it was run: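 Monolayers were cultured 4 days from dissociated anterior pituitary cells of diestrus CD rats. They were exposed in duplicate to LH-RH (2-5 × 10^-10 M) plus multiple analogue concentrations in serum-free DME for 4 h at 37 °C. LH in the medium was measured by radioimmunoassay. The ED50 molar ratio is the analogue:LH-RH molar ratio giving 50% inhibition of LH-RH-stimulated LH release.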

[7] = target: T1, Gonadotropin-releasing hormone receptor (Rattus norvegicus); experiment: In vitro antagonist activity at GNRHR in CD rat anterior pituitary gland assessed as inhibition of LH-RH-stimulated LH release at compound to LH-RH molar ratio of 100 after 4 hrs by radioimmunoassay; conditions: concentration not given here; how it was run: as §1
[8] = target: T1, Gonadotropin-releasing hormone receptor (Rattus norvegicus); experiment: In vitro antagonist activity at GNRHR in CD rat anterior pituitary gland assessed as inhibition of LH-RH-stimulated LH release at compound to LH-RH molar ratio of 2800 after 4 hrs by radioimmunoassay; conditions: concentration not given here; how it was run: as §1

Compound	inhibition [1] [%]	inhibition [4] [%]	inhibition [5] [%]	ED50 [6]	inhibition [7] [%]	inhibition [8] [%]	inhibition (INH) (Rattus norvegicus [2]) [%]	ED50 (Rattus norvegicus [3]) [mg]
CC(=O)O.CCNC(=O)[C@@H]1CCCN1C(=O)[C@H](CCCNC(=N)N)NC(=O)[C@H](CC(C)C)NC(=O)[C@@H](Cc1ccc(OC)cc1)NC(=O)[C@H](Cc1ccc(O)cc1)NC(=O)[C@H](CO)NC(=O)[C@H](Cc1c[nH]c2ccccc12)NC(=O)[C@H](COCc1ccccc1)NC(=O)OCc1ccccc1	100	–	–	–	–	–	100	0.1
CC(C)C[C@H](NC(=O)CNC(=O)[C@H](Cc1ccc(O)cc1)NC(=O)[C@H](CO)NC(=O)[C@H](Cc1c[nH]c2ccccc12)NC(=O)[C@@H]1CCC(=O)N1)C(=O)N[C@@H](CCCNC(=N)N)C(=O)N1CCC[C@H]1C(=O)NCC(N)=O (HELM PEPTIDE1{[Glp].W.S.Y.G.L.R.P.G.[am]}$$$$V2.0)	–	60	–	–	–	–	–	–
CC(C)C[C@H](NC(=O)CNC(=O)[C@H](Cc1ccc(O)cc1)NC(=O)[C@H](CO)NC(=O)[C@H](Cc1c[nH]c2ccccc12)NC(=O)OCc1ccccc1)C(=O)N[C@@H](CCCNC(=N)N)C(=O)N1CCC[C@H]1C(=O)NCC(N)=O.Cl (HELM PEPTIDE1{[O=C(OCc1ccccc1)[*:2]].W.S.Y.G.L.R.P.G.[am]}$$$$V2.0)	–	68	–	–	–	–	20	>1
CC(C)C[C@H](NC(=O)CNC(=O)[C@H](Cc1ccc(O)cc1)NC(=O)[C@H](CO)NC(=O)[C@H](Cc1c[nH]c2ccccc12)NC(=O)[C@H](CCC(=O)NCc1ccccc1)NC(=O)OCc1ccccc1)C(=O)N[C@@H](CCCNC(=N)N)C(=O)N1CCC[C@H]1C(=O)NCC(N)=O.Cl (HELM PEPTIDE1{[O=C(OCc1ccccc1)[*:2]].E.W.S.Y.G.L.R.P.G.[am]}|CHEM1{[c1ccc(CN[*:1])cc1]}$PEPTIDE1,CHEM1,2:R3-1:R1$$$V2.0)	–	–	–	360 molar ratio	96	–	40	>1
CC(C)C[C@H](NC(=O)CNC(=O)[C@H](Cc1ccc(O)cc1)NC(=O)[C@H](CO)NC(=O)[C@H](Cc1c[nH]c2ccccc12)NC(=O)[C@@H](Cc1ccccc1)NC(=O)OCc1ccccc1)C(=O)N[C@@H](CCCNC(=N)N)C(=O)N1CCC[C@H]1C(=O)NCC(N)=O.Cl	–	–	–	–	–	76	0	>1
CC(=O)O.CC(C)C[C@H](NC(=O)[C@@H](Cc1ccccc1)NC(=O)[C@H](Cc1ccc(O)cc1)NC(=O)[C@H](CO)NC(=O)[C@H](Cc1c[nH]c2ccccc12)NC(=O)[C@H](COCc1ccccc1)NC(=O)OCc1ccccc1)C(=O)N[C@@H](CCCNC(=N)N)C(=O)N1CCC[C@H]1C(=O)N(C)C	100	–	–	5.9 molar ratio	–	–	40	>3
H-WSYGLRPG-NH2	–	15	–	–	–	–	–	–
CC(C)C[C@H](NC(=O)OCc1ccccc1)C(=O)N[C@@H](Cc1c[nH]c2ccccc12)C(=O)N[C@@H](CO)C(=O)N[C@@H](Cc1ccc(O)cc1)C(=O)N[C@H](CC(N)=O)C(=O)N[C@@H](CC(C)C)C(=O)N[C@@H](CCCNC(=N)N)C(=O)N1CCC[C@H]1C(=O)NCC(N)=O.Cl	–	–	–	134 molar ratio	42	–	0	>1
CC(C)C[C@H](NC(=O)CNC(=O)[C@H](Cc1ccc(O)cc1)NC(=O)[C@H](CO)NC(=O)[C@H](Cc1c[nH]c2ccccc12)NC(=O)[C@H](Cc1ccc(OCc2ccccc2)cc1)NC(=O)OCc1ccccc1)C(=O)N[C@@H](CCCNC(=N)N)C(=O)N1CCC[C@H]1C(=O)NCC(N)=O.Cl (Cbz-Y(Bn)WSYGLRPG-NH2)	–	–	–	–	–	74	20	>1
CCNC(=O)[C@@H]1CCCN1C(=O)[C@H](CCCNC(=N)N)NC(=O)[C@H](CC(C)C)NC(=O)CNC(=O)[C@H](Cc1ccc(O)cc1)NC(=O)[C@H](CO)NC(=O)[C@H](Cc1c[nH]c2ccccc12)NC(=O)[C@H](CCC(=O)NCc1ccccc1)NC(=O)OCc1ccccc1.Cl (Cbz-E(NHBn)WSYGLRP-NHEt)	–	–	–	350 molar ratio	88	–	20	>1
CC(C)C[C@H](NC(=O)CNC(=O)[C@H](Cc1ccc(O)cc1)NC(=O)[C@H](CO)NC(=O)[C@H](Cc1c[nH]c2ccccc12)NC(=O)[C@@H]1CCCN1C=O)C(=O)N[C@@H](CCCNC(=N)N)C(=O)N1CCC[C@H]1C(=O)NCC(N)=O (HELM PEPTIDE1{[O=C[*:2]].P.W.S.Y.G.L.R.P.G.[am]}$$$$V2.0)	–	53	–	–	–	–	–	–
CCNC(=O)[C@@H]1CCCN1C(=O)[C@H](CCCNC(=N)N)NC(=O)[C@H](CC(C)C)NC(=O)CNC(=O)[C@H](Cc1ccc(O)cc1)NC(=O)[C@H](CO)NC(=O)[C@H](Cc1c[nH]c2ccccc12)NC(=O)[C@H](COCc1ccccc1)NC(=O)OC(C)(C)C (Boc-S(Bn)WSYGLRP-NHEt)	–	–	–	–	–	40	–	–
CCNC(=O)[C@@H]1CCCN1C(=O)[C@H](CCCNC(=N)N)NC(=O)[C@H](CC(C)C)NC(=O)CNC(=O)[C@H](Cc1ccc(O)cc1)NC(=O)[C@H](CO)NC(=O)[C@H](Cc1c[nH]c2ccccc12)NC(=O)[C@@H](CC(C)C)NC(=O)OCc1ccccc1	–	–	–	–	–	51	–	–

Continued, in another order:

inhibition [1] [%]	inhibition [4] [%]	inhibition [5] [%]	ED50 [6]	inhibition [7] [%]	inhibition [8] [%]	Compound	inhibition (INH) (Rattus norvegicus [2]) [%]	ED50 (Rattus norvegicus [3]) [mg]
–	–	100	1.3 molar ratio	–	–	COc1ccc(COC(=O)N[C@@H](COCc2ccccc2)C(=O)N[C@@H](Cc2c[nH]c3ccccc23)C(=O)N[C@@H](CO)C(=O)N[C@@H](Cc2ccc(O)cc2)C(=O)N[C@H](Cc2ccccc2)C(=O)N[C@@H](CC(C)C)C(=O)N[C@@H](CCCNC(=N)N)C(=O)N2CCC[C@H]2C(=O)NCC(N)=O)cc1.Cl	40	>1
57	–	–	7 molar ratio	–	–	CC(C)C[C@H](NC(=O)[C@@H](CC(C)C)NC(=O)[C@H](Cc1ccc(O)cc1)NC(=O)[C@H](CO)NC(=O)[C@H](Cc1c[nH]c2ccccc12)NC(=O)[C@H](Cc1ccc(OCc2ccccc2)cc1)NC(=O)OCc1ccccc1)C(=O)N[C@@H](CCCNC(=N)N)C(=O)N1CCC[C@H]1C(=O)NCC(N)=O.Cl	0	>1
–	–	–	3.9 molar ratio	100	–	CCNC(=O)[C@@H]1CCCN1C(=O)[C@H](CCCNC(=N)N)NC(=O)[C@H](CC(C)C)NC(=O)[C@@H](Cc1c[nH]c2ccccc12)NC(=O)[C@H](Cc1ccc(O)cc1)NC(=O)[C@H](CO)NC(=O)[C@H](Cc1c[nH]c2ccccc12)NC(=O)[C@H](CCC(N)=O)NC(=O)OCc1ccccc1.Cl	20	>1
71	–	62	2.7 molar ratio and 1.3 molar ratio	–	–	CC(=O)O.CCNC(=O)[C@@H]1CCCN1C(=O)[C@H](CCCNC(=N)N)NC(=O)[C@H](CC(C)C)NC(=O)[C@@H](Cc1ccccc1)NC(=O)[C@H](Cc1ccc(O)cc1)NC(=O)[C@H](CO)NC(=O)[C@H](Cc1c[nH]c2ccccc12)NC(=O)[C@H](CCC(=O)NCc1ccccc1)NC(=O)OCc1ccccc1	0	>1
–	58	–	–	–	–	CC(C)C[C@H](NC(=O)CNC(=O)[C@H](Cc1ccc(O)cc1)NC(=O)[C@H](CO)NC(=O)[C@H](Cc1c[nH]c2ccccc12)NC(=O)[C@H](Cc1cnc[nH]1)NC(=O)OCc1ccccc1)C(=O)N[C@@H](CCCNC(=N)N)C(=O)N1CCC[C@H]1C(=O)NCC(N)=O (HELM PEPTIDE1{[O=C(OCc1ccccc1)[*:2]].H.W.S.Y.G.L.R.P.G.[am]}$$$$V2.0)	–	–
–	–	–	20 molar ratio	–	86	CCNC(=O)[C@@H]1CCCN1C(=O)[C@H](CCCNC(=N)N)NC(=O)[C@H](CC(C)C)NC(=O)[C@@H](CCCNC(=N)N)NC(=O)[C@H](Cc1ccc(O)cc1)NC(=O)[C@H](CO)NC(=O)[C@H](Cc1c[nH]c2ccccc12)NC(=O)[C@H](CCC(N)=O)NC(=O)OCc1ccccc1.Cl	0	>1
–	42	–	–	–	–	H-HWSYGLRPG-NH2	–	–
100	–	–	3 molar ratio	–	–	CCNC(=O)[C@@H]1CCCN1C(=O)[C@H](CCCNC(=N)N)NC(=O)[C@H](CC(C)C)NC(=O)[C@@H](Cc1ccccc1)NC(=O)[C@H](Cc1ccc(O)cc1)NC(=O)[C@H](CO)NC(=O)[C@H](Cc1c[nH]c2ccccc12)NC(=O)[C@H](CC(C)C)NC(=O)OCc1ccccc1.Cl	0	>1
